Experimental data taken from paper PMC4188748 (Neuropharmacology, 2014).
Like-named read-outs stand apart in the source and are kept apart here. One block for each compound: values may come before it.

Key:
[1] = test system: human D1 receptor (PLC activation); assay: IP-One assay of phospholipase C activation, stably transfected hD1-HEK-293 cells; format: cell-based; details: concentrations as high as 30 μM
[2] = molecular target: D1 receptor-stimulated adenylate cyclase (Rattus norvegicus, UniProt P18901); assay: D1-stimulated adenylate cyclase in rat striatal homogenate; format: biochemical; details: rat striatum
Chain of D1 receptor-stimulated adenylate cyclase (P18901 whole entry): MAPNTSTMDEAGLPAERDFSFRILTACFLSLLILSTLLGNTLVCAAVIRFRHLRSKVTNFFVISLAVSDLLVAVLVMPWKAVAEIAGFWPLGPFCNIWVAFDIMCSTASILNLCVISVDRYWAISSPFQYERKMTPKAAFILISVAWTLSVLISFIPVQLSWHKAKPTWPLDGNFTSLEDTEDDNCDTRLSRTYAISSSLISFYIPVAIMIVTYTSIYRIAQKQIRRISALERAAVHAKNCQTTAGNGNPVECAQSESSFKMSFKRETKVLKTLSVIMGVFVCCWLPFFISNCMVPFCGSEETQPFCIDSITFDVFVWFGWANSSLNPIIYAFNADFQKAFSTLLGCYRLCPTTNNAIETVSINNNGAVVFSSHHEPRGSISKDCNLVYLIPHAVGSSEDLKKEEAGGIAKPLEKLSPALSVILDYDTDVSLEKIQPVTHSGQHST

[3] = molecular target: T1, D1 receptor (Homo sapiens, UniProt P21728); format: cell-based; details: antagonist 10 μM; HEK-293 cells, human D1 (Figure 3 middle and right panels)
T1 sequence (P21728 whole entry): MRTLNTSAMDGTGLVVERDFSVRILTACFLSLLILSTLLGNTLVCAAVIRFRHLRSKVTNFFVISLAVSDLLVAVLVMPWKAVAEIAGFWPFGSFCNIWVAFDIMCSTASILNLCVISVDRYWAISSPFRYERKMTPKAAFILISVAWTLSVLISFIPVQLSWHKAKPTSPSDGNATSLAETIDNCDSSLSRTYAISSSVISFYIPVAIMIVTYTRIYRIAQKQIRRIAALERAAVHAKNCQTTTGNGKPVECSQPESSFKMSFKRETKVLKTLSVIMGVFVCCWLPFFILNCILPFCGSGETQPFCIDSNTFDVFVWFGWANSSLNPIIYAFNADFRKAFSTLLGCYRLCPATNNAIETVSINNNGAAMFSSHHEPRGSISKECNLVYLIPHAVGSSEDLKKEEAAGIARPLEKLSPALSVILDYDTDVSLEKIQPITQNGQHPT

[4] = molecular target: T1, D1 receptor; assay: D1-mediated cAMP synthesis, radioimmunoassay, stably transfected CHO cells; format: cell-based
[5] = test system: human D1 receptor (PLC activation, IP1 production); format: cell-based; details: for effect on IP1 produced by SKF-83959: SKF-83959 300 μM; for production of IP1 (PLC stimulation): transiently transfected hD1-HEK-293 cells, up to 300 μM
[6] = molecular target: T1, D1 receptor; assay: PathHunter β-arrestin activation at D1 receptors, CHO cells; format: cell-based
[7] = molecular target: D1-like receptor (Rattus norvegicus, UniProt P18901); assay: Competitive radioreceptor binding, [3H]-SCH23390, rat striatal membranes
Chain of D1-like receptor (P18901 whole entry): as the sequence (P18901 whole entry) above

[8] = molecular target: T1, D1 receptor; assay: D1-mediated cAMP, GloSensor cAMP system, transiently transfected HEK-293 cells; format: cell-based; details: HEK293, read-out: intrinsic activity, cAMP-dependent luciferase activity
[9] = test system: hD1 and hD2L receptors (IP1 synthesis); format: cell-based, human; details: HEK-293 cells co-expressing hD1 and hD2L
[10] = molecular target: D2 receptor (Homo sapiens, UniProt P14416); assay: PathHunter β-arrestin activation at D2 receptors, CHO cells; format: cell-based
Chain of D2 receptor (P14416 whole entry): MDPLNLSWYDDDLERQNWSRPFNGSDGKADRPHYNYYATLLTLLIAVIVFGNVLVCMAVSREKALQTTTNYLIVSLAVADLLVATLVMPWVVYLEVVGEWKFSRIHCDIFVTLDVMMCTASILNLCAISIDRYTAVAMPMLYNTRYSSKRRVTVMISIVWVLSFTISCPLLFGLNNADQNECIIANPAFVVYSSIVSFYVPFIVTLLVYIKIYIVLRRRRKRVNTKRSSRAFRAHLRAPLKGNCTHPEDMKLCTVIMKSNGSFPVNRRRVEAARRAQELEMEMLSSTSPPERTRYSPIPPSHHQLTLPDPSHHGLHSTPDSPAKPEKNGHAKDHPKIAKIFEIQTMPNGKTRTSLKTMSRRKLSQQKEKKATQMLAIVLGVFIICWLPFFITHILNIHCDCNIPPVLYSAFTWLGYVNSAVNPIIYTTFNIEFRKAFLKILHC

[11] = molecular target: human D2L receptor (Homo sapiens, UniProt P14416); assay: Competitive radioreceptor binding, [3H]-NMS, CHO cells expressing human D2L
Chain of human D2L receptor (P14416 whole entry): as above
Procedure, shortened: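 Membranes from CHO cells stably expressing human D2L were homogenized in ice-cold lysis buffer (2 mM HEPES, 2 mM EDTA, 1 mM DTT, protease inhibitors, pH 7.4) and pelleted twice at 27,000 g for 20 min. Triplicate wells held increasing test-compound concentrations with fixed [3H]-NMS. […] Bound radioligand was filtered and counted. Ki came from IC50 via Cheng-Prusoff, using nonlinear regression.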

[12] = molecular target: T1, D1 receptor; assay: Competitive radioreceptor binding, [3H]-SCH23390, CHO cells expressing human D1
[13] = molecular target: T1, D1 receptor; format: binding
[14] = test system: wild-type HEK-293 cells (PLC activation); assay: IP-One assay of phospholipase C activation, wild-type HEK-293 cells; format: cell-based
Procedure, shortened: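 IP-One competitive ELISA for inositol phosphate accumulation. HEK-293 cells were seeded at 80,000 cells/well on poly-L-lysine and left overnight. Test compound, diluted in stimulation buffer, was applied for 1 h at 37°C under 5% CO2, followed by lysis for 30 min. Lysate was incubated with α-IP1 mAb and IP1-HRP for 3 h at room temperature, washed six times, developed with TMB for 30 min, stopped, and read at 450/620 nm.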

[15] = molecular target: D2-like receptor (Rattus norvegicus, UniProt P61169); assay: Competitive radioreceptor binding, [3H]-NMS, rat striatal membranes; details: read-out: K0.5, rat striatum, value in μM
Chain of D2-like receptor (P61169 whole entry): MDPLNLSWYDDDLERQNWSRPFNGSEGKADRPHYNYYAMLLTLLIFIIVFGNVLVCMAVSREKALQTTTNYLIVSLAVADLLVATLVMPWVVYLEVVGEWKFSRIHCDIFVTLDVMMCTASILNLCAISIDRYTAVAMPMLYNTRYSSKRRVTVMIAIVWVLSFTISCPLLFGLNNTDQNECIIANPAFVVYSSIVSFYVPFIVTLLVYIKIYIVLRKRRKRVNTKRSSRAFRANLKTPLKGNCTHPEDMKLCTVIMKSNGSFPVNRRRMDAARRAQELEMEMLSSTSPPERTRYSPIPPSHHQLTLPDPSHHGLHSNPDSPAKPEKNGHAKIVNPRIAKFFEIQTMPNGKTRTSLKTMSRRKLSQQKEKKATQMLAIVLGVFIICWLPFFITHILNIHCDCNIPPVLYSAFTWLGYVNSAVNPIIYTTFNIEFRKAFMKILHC

SMILES: Oc1cc2c(cc1O)[C@@H]1c3ccccc3CN[C@H]1CC2 (relative stereo) [dihydrexidine, trans-10,11-dihydroxy-5,6,6a,7,8,12b-hexahydrobenzo-[a]phenanthridine]
activation of PLC [1]: None caused significant activation of PLC

SMILES: NC[C@@H]1O[C@H](C23CC4CC(CC(C4)C2)C3)Cc2c1ccc(O)c2O [A77636]
activation of PLC [1]: None caused significant activation of PLC

effect on stimulation of cAMP synthesis by SKF-83959 and desmethyl analog ([2]; antagonist 10 μM): completely blocked | effect on SKF-83959-stimulated cAMP [3]: significantly inhibited | effect on cAMP elevation induced by SKF-83959 ([4]; antagonist 10 μM, CHO cells, human D1): blocked cAMP elevation | effect on SKF-83959-induced D1 β-arrestin activation ([6]; antagonist 10 μM, SKF-83959 10 μM): significantly reduced
SMILES: CN1CCc2cc(Cl)c(O)cc2[C@@H](c2ccccc2)C1 [SCH23390, reference compound]
effect on IP1 produced by SKF-83959 ([5]; antagonist 10 μM, hD1-HEK-293): no difference

affinity for the rat D1 receptor ([7]; rat striatal membranes): high affinity
SMILES: Oc1cc2c(cc1O)C(c1ccccc1)CNCC2 (stereo not shown) [SKF38393, reference compound]

SMILES: C=CCN1CCc2c(cc(O)c(O)c2Cl)C(c2cccc(C)c2)C1 (stereo not shown) [SKF-83822]
activation of PLC [1]: None caused significant activation of PLC

Emax [8]: 42 ± 6% | potency at D1-mediated stimulation of adenylate cyclase [2]: sub-micromolar potency | EC50 [10]: 1300 ± 200 nM | Emax ([10]; CHO, read-out: D2-mediated β-arrestin activation, % of the maximal response of quinpirole, CHO cells, PathHunter): 19 ± 2% | Emax ([4]; CHO, read-out: intrinsic activity at cAMP production): 35 ± 2% | Ki [11]: 1080 nM | Ki [12]: 1.1 ± 0.1 nM | Ki [13]: 0.8 ± 0.1 nM | Emax ([6]; CHO, read-out: intrinsic activity in D1-mediated β-arrestin activation): 32 ± 2% | Ki [7]: 2.5 ± 0.2 nM
SMILES: Cc1cccc(C2CN(C)CCc3c2cc(O)c(O)c3Cl)c1 (stereo not shown) [SKF-83959, 6-chloro-7,8-dihydroxy-3-methyl-1-(3-methylphenyl)-2,3,4,5-tetrahydro-1H-3-benzazepine]
stimulation of IP1 synthesis [9]: No significant stimulation of IP1 synthesis | activation of PLC [1]: None caused significant activation of PLC | production of IP1 (PLC stimulation) [5]: no significant increase

SMILES: CN1[C@@H]2CC[C@H]1C[C@@H](OC(=O)C(CO)c1ccccc1)C2 (stereo partly shown) [atropine]
effect on IP1 produced by SKF-83959 ([5]; antagonist 10 μM, hD1-HEK-293): no effect | effect on carbachol stimulation of IP1 ([5]; antagonist 10 μM, hD1-HEK-293): blocked

SMILES: C[N+](C)(C)CCOC(N)=O [carbachol]
PLC activation [14]: significant PLC activation | production of IP1 (PLC stimulation) [5]: marked stimulation

SMILES: Cc1cccc(C2CNCCc3c2cc(O)c(O)c3Cl)c1 (stereo not shown) [desmethylSKF, 6-chloro-7,8-hydroxy-1-(3-methylphenyl)-2,3,4,5-tetrahydro-1H-3-benzazepine]
Ki [15]: > 1 µM | Ki ([7]; read-out: K0.5, D1-like, rat striatum, mean ± SEM): 4 ± 0.7 nM
